Apaf1 inhib: inhibitors of human Apaf-1 apoptosome; reconstituted apoptosome caspase-3 activity, DEVD-Rh110 fluorescence; inhibition, % at 20 µM; hit rate 0.71% among 330,000; active = inhibition of at least 40% at 20 µM;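 also: plate controls were DMSO wells for no effect and DEVD-CHO caspase inhibitor wells for full effect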
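Material: cell-free apoptosome with Apaf-1, procaspase-3 and caspase-9; Buffer or medium: Hepes pH 7.5 with detergent and BSA; Reagent: cytochrome c trigger plus (Z-DEVD)2-Rh110 caspase-3 substrate; Times: compound with Apaf-1, dATP, procaspase-3 30 min, then 50 min reaction, room temperature; Technique: Rh110 fluorescence intensity.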
iPSC survival up: enhancers of human iPSC single-cell survival; hiPSC single-cell survival, ATPlite luminescence; 100% = ROCK inhibitor wells, 0% = DMSO; survival enhancement, % at 20 µM; hit rate 0.044% among 360,000; AID 602274; in the data active = survival enhancement above about 18%;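 also: cells exposed to compounds for 16 hours before the ATP read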
MPTP inh: blocks calcium-induced mitochondrial swelling. isolated mouse mitochondria, Ca2+ swelling absorbance, 30 min. inhibition, % at 10 µM. hit rate 1.4% among 360,000;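 active = inhibition of 50% or more, scaled per plate between neutral and stimulator controls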;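 also: 0% = DMSO wells given calcium and 100% = 1 mM EGTA wells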
Exocytosis inh: lytic granule exocytosis inhibition; hit rate 0.66% among 360,000; AID 651702; inhibition, % at 10 µM; TALL-104 LAMP-1 surface exposure, flow cytometry; cells stimulated with thapsigargin and PMA;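 active = inhibition above about 55%, limit read from the data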
MIN6 prolif: MIN6 beta-cell proliferation induction | MIN6 cells proliferation, ATPlite luminescence, 48 h; cells starved in 0.2% serum; 100% = growth in 10% serum | proliferation, % at 10 µM | hit rate 0.29% among 330,000;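 active = compounds whose signal lies at least 3.5 SD above the mean of all wells on their plate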;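 also: 0% = DMSO-treated cells in low-serum medium and 100% = 10% serum control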
UBC13 inh: inhibitors of human UBC13 polyubiquitin chain formation; hit rate 0.47% among 330,000; AID 485273; TR-FRET; inhibition, % at 20 µM; P61088; in the data active = inhibition above about 45%, passing the limit was not always enough
Target sequence (P61088 whole entry, looked up): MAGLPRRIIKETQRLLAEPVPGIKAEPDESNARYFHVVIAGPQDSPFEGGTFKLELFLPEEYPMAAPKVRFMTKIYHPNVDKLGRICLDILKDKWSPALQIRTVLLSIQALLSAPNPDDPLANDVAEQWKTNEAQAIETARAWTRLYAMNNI
Numbers without * were called inactive. A selection: hits, their analogues and other compounds. The true share with any hit is near 3%.

For C[C@@H]1CN([C@@H](C)CO)C(=O)CCCn2nncc2CO[C@@H]1CN(C)S(=O)(=O)c1ccc2ccccc2c1 the results were iPSC survival up 3, MPTP inh 0 and Exocytosis inh 16.
O=c1cc(N=Nc2ccc(Cl)cc2)[nH]c(=O)[nH]1 was read as iPSC survival up 2, MPTP inh 0 and Exocytosis inh 77*.
For O=C(c1cccc(Br)c1)c1nc2ccccc2[nH]c1=O the results were iPSC survival up -3, MPTP inh -1 and Exocytosis inh -6.
For Nc1cc2c(cc1[N+](=O)[O-])-c1ccccc1C2=NO the results were iPSC survival up -1, MPTP inh 3 and Exocytosis inh -1.
COc1ccccc1NC(=O)c1cc2c(CO)cnc(C)c2oc1=Nc1ccccc1 was read as Apaf1 inhib 22, iPSC survival up 1, MPTP inh -1, Exocytosis inh 81*, MIN6 prolif -6 and UBC13 inh 10.
`COc1ccccc1CNS(=O)(=O)c1ccc(-c2cc(C)no2)cc1` gave Apaf1 inhib 45*, iPSC survival up 0, MPTP inh 1, Exocytosis inh 8, MIN6 prolif -6 and UBC13 inh 5.
Screening CC(C)NC(=O)c1ccc2c(c1)S(=O)(=O)c1ccccc1C2=O returned Apaf1 inhib 6, iPSC survival up 20*, MPTP inh 2, Exocytosis inh -3, MIN6 prolif -4 and UBC13 inh -15.
`O=C(CS(=O)c1ccc(C(F)(F)F)cc1[N+](=O)[O-])Oc1ccccc1` (configuration not stated) gave Apaf1 inhib 9, iPSC survival up 2, MPTP inh 2, Exocytosis inh 56*, MIN6 prolif 0 and UBC13 inh -19.
For CCOC(=O)C(=C1Nc2ccccc2N1)n1c(-c2ccco2)nc2ccccc21 the results were iPSC survival up 1, MPTP inh -1 and Exocytosis inh 98*.
For CCc1ccc(CCC(=O)Nc2ccc(Cl)cc2)o1 the results were Apaf1 inhib 5, iPSC survival up 0, MPTP inh 1, Exocytosis inh 0, MIN6 prolif -1 and UBC13 inh -4.
O=C(NCC1CCCO1)Nc1ccc(Cl)cc1 (configuration not stated) was read as Apaf1 inhib 4, iPSC survival up -1, MPTP inh 2, Exocytosis inh -2, MIN6 prolif 2 and UBC13 inh -1.
Screening C=CC(=O)Nc1ccc(CN2C(=O)N(c3c(Cl)c(OC)cc(OC)c3Cl)Cc3cnc(NCCCCN(CC)CC)nc32)cc1 returned Apaf1 inhib 63*, iPSC survival up -4, MPTP inh -2, Exocytosis inh 45, MIN6 prolif -6 and UBC13 inh 63*.
Screening O=C(/C=C/c1ccc([N+](=O)[O-])cc1)NCc1ccccn1 returned Apaf1 inhib 12, iPSC survival up 0, MPTP inh -1, Exocytosis inh -5, MIN6 prolif -2 and UBC13 inh -7.
`COC(=O)c1[nH]c2ccccc2c1NC(=O)CCN1CCSCC1` gave Apaf1 inhib 5, iPSC survival up 26*, MPTP inh 0, Exocytosis inh 0, MIN6 prolif -3 and UBC13 inh -6.
`O=C(/C=C/c1ccc([N+](=O)[O-])cc1)/C=C/c1ccco1` gave Apaf1 inhib 43*, iPSC survival up -1, MPTP inh 0, Exocytosis inh 53, MIN6 prolif -4 and UBC13 inh 3.
For NC(=O)c1ccc(N=C2C(=O)Nc3ccc([N+](=O)[O-])cc32)cc1 the results were Apaf1 inhib 56*, iPSC survival up -2, MPTP inh 1, Exocytosis inh 4, MIN6 prolif 0 and UBC13 inh -55.
`CN1CCCN(C(=O)c2ccc(Cl)s2)CC1` gave Apaf1 inhib 1, iPSC survival up 0, MPTP inh 0, Exocytosis inh -2, MIN6 prolif -4 and UBC13 inh -10.
`COc1ccccc1CNCC(O)Cn1c2ccccc2c2ccccc21` (configuration not stated) gave Apaf1 inhib 13, iPSC survival up -4, MPTP inh -4, Exocytosis inh 87*, MIN6 prolif -6 and UBC13 inh 29.
COC(=O)CCC(=O)OC1(C)C(=O)C=C2C=C(C3CC3)N(C3CCCCC3)C=C2C1=O (configuration not stated) was read as Apaf1 inhib 62*, iPSC survival up -4, MPTP inh 0, Exocytosis inh -2, MIN6 prolif 4 and UBC13 inh -62.
For O=S(=O)(c1ccccc1C(F)(F)F)N1CCN(c2ncnc3sccc23)CC1 the results were Apaf1 inhib -3, iPSC survival up 0, MPTP inh 19, Exocytosis inh -2, MIN6 prolif -5 and UBC13 inh 9.
Screening Nc1nonc1C(=O)NCCNCc1ccccc1 returned Apaf1 inhib 5, iPSC survival up -1, MPTP inh 1, Exocytosis inh -1, MIN6 prolif -6 and UBC13 inh -1.
COc1ccc2ccccc2c1C1CC(=O)N2CN(C)CSC2=C1C#N (configuration not stated) was read as Apaf1 inhib 71*, iPSC survival up -2, MPTP inh 7, Exocytosis inh 9, MIN6 prolif -4 and UBC13 inh -21.
Screening CCOC(=O)c1[nH]c2ccccc2c1NC(C)=O returned Apaf1 inhib -3, iPSC survival up 0, MPTP inh -2, Exocytosis inh 4, MIN6 prolif 5 and UBC13 inh -11.
`O=C1c2cccc3cccc(c23)C(=O)C1(O)O` gave Apaf1 inhib -4, iPSC survival up -1, MPTP inh 4, Exocytosis inh 71*, MIN6 prolif -1 and UBC13 inh -29.
`O=C(COc1ccccc1)Nc1nc(-c2ccncc2)cs1` gave Apaf1 inhib -14, iPSC survival up 34*, MPTP inh 0, Exocytosis inh -4, MIN6 prolif 0 and UBC13 inh 4.
`COc1ccc(C(=O)N(C)Cc2cnn(Cc3ccccc3)c2)cc1S(=O)(=O)N1CCOCC1` gave Apaf1 inhib -3, iPSC survival up 0, MPTP inh -2, Exocytosis inh 0, MIN6 prolif -2 and UBC13 inh -10.
For CC(C)OC(=O)N(C)C[C@H]1OCc2cn(nn2)CCCC(=O)N([C@H](C)CO)C[C@@H]1C the results were iPSC survival up -2, MPTP inh -2 and Exocytosis inh -3.

Screens (PubChem BioAssay)
